Rows were chosen to be rich in hits. Some 2.3% of all compounds tested hit in one or more screens of this group.
sPLA2-III inh = Blocks human group III sPLA2 activity | hit rate 0.56% among 370,000 | inhibition, % at 12.2 µM | Q9NZ20 | QFRET BODIPY PC-A2 liposome hydrolysis, fluorescence;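 active means inhibition above mean plus 3 SD of compounds lying within the high and low control bounds, cut at about 19% in these data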;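 further: 0% = median of test compound wells and 100% = no enzyme DMSO wells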
Target sequence (Q9NZ20 whole entry, looked up): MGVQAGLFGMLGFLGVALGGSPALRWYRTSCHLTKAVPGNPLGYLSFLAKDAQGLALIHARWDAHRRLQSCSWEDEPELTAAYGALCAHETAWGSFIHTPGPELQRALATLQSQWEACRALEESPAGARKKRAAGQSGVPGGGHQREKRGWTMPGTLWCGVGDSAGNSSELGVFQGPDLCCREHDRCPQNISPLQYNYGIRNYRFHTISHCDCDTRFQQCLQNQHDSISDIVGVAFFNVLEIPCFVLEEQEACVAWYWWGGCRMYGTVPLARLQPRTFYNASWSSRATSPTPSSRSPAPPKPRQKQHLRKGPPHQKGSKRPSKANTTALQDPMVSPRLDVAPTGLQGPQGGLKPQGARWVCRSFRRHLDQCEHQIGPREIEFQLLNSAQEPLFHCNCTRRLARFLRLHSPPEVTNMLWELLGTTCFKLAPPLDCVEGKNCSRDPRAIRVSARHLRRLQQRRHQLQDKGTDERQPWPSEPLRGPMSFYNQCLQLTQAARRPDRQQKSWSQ
ASAP1 inh = ASAP1 ArfGAP inhibition | Q9ULH1 | ASAP1-stimulated ARF1 GTP hydrolysis, GDP FP detection | AID 624377 | hit rate 0.19% among 360,000 | inhibition, % at 16.5 µM; in the data active means inhibition above about 25%;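 further: 0% = vehicle with enzyme and substrate and 100% = no enzyme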
Calb FLC = affects C. albicans growth with fluconazole; hit rate 0.57% among 300,000; growth inhibition, % (concentration not given with the values); C. albicans CaCi-2 + fluconazole, Alamar Blue growth, 48 h;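 active means growth inhibition above about 58% in most replicates, limit read from the data, passing the limit was not always enough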;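 further: all wells also contain fluconazole at 8 µg/ml as a sub-toxic cotreatment; 0% = median of DMSO wells and 100% = median of geldanamycin control wells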
ARFGAP1 inh = rat ARFGAP1 inhibition. Q62848. Arfgap1-stimulated ARF1 GTP hydrolysis, GDP FP detection. inhibition, % at 16.5 µM. hit rate 0.26% among 360,000. AID 651572;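 active means inhibition above a per-plate limit, mean inhibition of low control wells plus 3 SD, cut at about 25% in these data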;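 further: 0% = DMSO wells with enzyme and 100% = wells lacking Arfgap1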
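material = rat Arfgap1 catalytic domain, aa 1-136 | also added = human ARF1(Δ1-17)-GTP substrate | compound dosing = one concentration, 16.5 µM, DMSO 1.26% | times = GTP hydrolysis reaction 2 h at 25 °C | measured by = FP, GDP Alexa 633 tracer displaced from anti-GDP antibody, 620/688 nm | evaluation = percent inhibition of Arfgap1-stimulated GTP hydrolysis | replication = single well per compound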
SKKanGAS inh = SKKanGAS growth inhibition | S. pyogenes SKKanGAS, kanamycin growth, BacTiter-Glo, 6 h | hit rate 1.3% among 300,000 | AID 1662 | inhibition, % at 7.5 µM;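 active means mean replicate score, as percent of positive control median, at least 50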;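 further: strain carries kanamycin resistance gene driven by streptokinase promoter and grows in 40 µg/ml kanamycin; loss of luminescence reflects streptokinase promoter inhibition or plain growth inhibition; 0% = median of DMSO wells and 100% = positive control at its reference dose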
ARFGAP1 confirm = rat ARFGAP1 inhibition, confirmed; inhibition, % at 16.5 µM; hit rate 30% among 890; shares compounds with ARFGAP1 inh; ARFGAP1-stimulated ARF1 GTP hydrolysis, GDP tracer FP;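 active means average inhibition over triplicates above the hit cutoff set in the earlier primary screen, cut at about 25% in these data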;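 further: 0% = Arfgap1 plus ARF1-GTP with DMSO and 100% = wells lacking Arfgap1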
Numbers without * were called inactive; / = no result given.

SMILES	sPLA2-III inh	ASAP1 inh	Calb FLC	ARFGAP1 inh	SKKanGAS inh	ARFGAP1 confirm
COc1cc(C(NC(=O)C(F)(F)F)C2CCCC=C2c2ccccc2)cc(OC)c1OC (stereo unspecified)	7.6	/	/	/	/	/
COC(=O)c1c(-c2ccc(OC)cc2)c2c(c3c4cc(F)ccc4n(S(=O)(=O)c4ccc(C)cc4)c13)C(=O)N(C)C2	0.5	0.1	/	-5.4	/	/
O=[N+]([O-])c1ccc2[nH]c3nc4ccccc4nc3c2c1	5.1	8.1	3.3	26.4*	-1.8	37.5*
Cc1cccc(N2C(=O)C(Oc3ccc(Cl)cc3Cl)C2C(=O)O)c1C (stereo unspecified)	2.4	3.2	-5.3	25.0*	-0.6	-6.6
CN1CCCC1(C)C(=O)Nc1ccc(-n2cccc2)cc1 (stereo unspecified)	-9.3	-7.5	/	-6.5	/	/
O=C(O)c1ccc(CSc2nc3ccccc3[nH]2)cc1	15.7	-16.0	17.8	29.3*	-0.1	-3.0
CC1CCC(CN2C(Nc3ccccc3)=NC[C@@H]2Cc2ccccc2)CC1 (stereo partly specified)	9.7	2.1	/	28.2*	/	-1.4
O=Nc1c(-c2cccc([N+](=O)[O-])c2)nc2ncccn12	-11.5	-12.8	94.2*	26.4*	0.3	-10.2
O=C(NC1(O)C(=O)c2ccccc2C1=O)c1c(Cl)cccc1Cl	11.1	20.6	-5.8	26.1*	-6.8	9.8
CCNC(=O)N1CCN(c2ccc(N3CCN(Cc4ccccc4)[C@H](C)C3)c(C)c2)[C@@H](C)C1	13.5	-8.9	/	1.1	/	/
O=C(N/N=C/C(Cl)=C/c1ccccc1)c1ccc2c(c1)OCO2	1.8	23.3	/	28.9*	/	36.0*
O=C(O)CN1C(=O)/C(=C\c2cn(-c3ccccc3)nc2-c2ccccc2)SC1=S	/	/	6.5	/	23.2	/
CCOC(=O)c1c(NC(=O)COc2ccccc2OCC)sc2c1CC(C)(C)NC2(C)C	/	/	-7.4	/	22.2	/
Cc1ccc(OCCn2c(CCNC(=O)C3CCCCCC3)nc3ccccc32)cc1	1.5	/	/	/	/	/
CC(=O)/C(=N/Nc1ccc([N+](=O)[O-])cc1)N1CCCc2ccccc21	-3.5	4.7	-8.3	-2.2	9.5	/
O=[N+]([O-])c1cc(C(F)(F)F)cc([N+](=O)[O-])c1Sc1n[nH]c(C(F)(F)F)n1	12.2	12.8	31.9	29.3*	4.5	-11.0
COc1ccc(-n2c(SCC(N)=O)nc3sc4c(c3c2=O)CCN(C)C4)cc1	-5.0	22.5	4.1	37.3*	2.6	37.1*
CC(=O)c1cccc(NC(=O)CN(C)Cc2ccc(OC(F)F)cc2)c1	3.7	-10.2	1.1	42.0*	-9.6	-3.1
Cc1cc(Br)cn2c(Cc3ccccc3)c(C3CCCCC3)nc12	-16.3	-6.5	/	155.0*	/	2.3
COC(=O)[C@]12C[C@H](CC(=O)N3CCCC3)C(=O)N(Cc3cccc4ccccc34)C1=C[C@H](C(C)C)O[C@@H]2C1CC1	-2.7	/	/	/	/	/
O=C1N=C(N2C=CC(=C3C=CNC=C3)C=C2)/C(=C/N=NC(=O)c2ccccc2O)S1	-0.5	10.1	27.3	8.8	2.6	/
Cc1ccc2nc(SCC(=O)c3ccc(Cl)cc3)nc(=O)n2c1	-6.2	15.7	1.2	26.6*	9.9	49.9*
O=C(CN(CCc1ccccc1)C(=O)c1csnn1)NCc1ccc(F)cc1	10.0	-8.1	-1.7	26.8*	0.3	1.9
CNC(=O)c1c(NC(=O)c2ccc(S(=O)(=O)N3CC(C)OC(C)C3)cc2)sc2c1CCN(C(C)C)C2 (stereo unspecified)	-10.4	0.7	2.3	25.5*	2.7	3.0
CCCN1CCN(C(=O)Cn2ncc3c([nH]c4ccc(C)cc43)c2=O)CC1	-0.7	-7.1	-19.6	15.4	2.0	/
SMILES	sPLA2-III inh	ASAP1 inh	Calb FLC	ARFGAP1 inh	SKKanGAS inh	ARFGAP1 confirm
Cc1c(C)n(-c2ccccc2)c2ncnc(NCCN(C)C)c12	17.3	11.1	-12.0	25.0*	0.2	-3.7
O=c1cc(Nc2ccc3c(c2)OCCO3)[nH]c(=O)n1Cc1ccc(F)cc1	2.0	-4.5	-10.3	26.9*	5.9	-1.8
Cc1ccc2[nH]c3c(=O)n(CC(=O)N4CC(C)CC(C)C4)ncc3c2c1 (stereo unspecified)	-1.1	16.6	4.9	31.1*	-1.9	40.9*
CC1=NN(C(N)=S)C(=O)C1N=Nc1ccc(C)cc1C (stereo unspecified)	-1.7	-10.9	23.5	4.1	4.2	/
CC(Nc1nc(-c2ccncc2)nc2ccccc12)c1ccccc1 (stereo unspecified)	-11.6	1.6	-16.4	1.2	0.8	/
Cc1ccc(/C=N/NC(=O)c2cc(-c3ccccc3)nc3ccccc23)o1	-2.1	-8.0	-0.9	-4.1	9.7	/
CN(Cc1ccccc1)C(=O)OCc1cn(Cc2ccc(F)cc2F)nn1	-1.7	/	/	/	/	/

Screening data deposited in PubChem by several laboratories.
